Laboratory results from ChEMBL document CHEMBL1681713, “Lead detoxification activities and ADMET hepatotoxicities of a class of novel 5-(1-carbonyl-L-amino-acid)-2,2-dimethyl-[1,3]dithiolane-4-carboxylic acids” (Bioorg Med Chem Lett, 2011).

Experiments:
Femur [1] = assay: Detoxification activity against lead-induced toxicity in mouse assessed as reduction lead level in femurs per gram of organ at 0.4 mmol/kg, ip qd for 5 days measured 24 hrs last post dose by synchrotron X-ray fluorescence analysis; type: functional
Method in brief: (§1)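 Lead-loaded mice were given normal saline vehicle (negative control) or test agent at 0.2, 0.4 or 0.6 mmol/kg. Lead was measured in liver, kidney, left femur and brain and reported as mean ± SD µg Pb/g organ against the NS group.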

Brain [2] = assay: Toxicity in mouse assessed as effect on copper level in brain per gram of organ at 0.4 mmol/kg, ip qd for 5 days; type: organism-based; settings: in vivo, 120 h
Liver [3] = assay: Detoxification activity against lead-induced toxicity in mouse assessed as reduction lead level in liver per gram of organ at 0.2 mmol/kg, ip qd for 5 days measured 24 hrs last post dose by synchrotron X-ray fluorescence analysis; type: functional; method in brief: as §1
Brain [4] = assay: Toxicity in mouse assessed as effect on manganese level in brain per gram of organ at 0.4 mmol/kg, ip qd for 5 days; type: organism-based; settings: in vivo, 120 h
Kidney [5] = assay: Toxicity in mouse assessed as effect on copper level in kidney per gram of organ at 0.4 mmol/kg, ip qd for 5 days; type: organism-based; settings: in vivo, 120 h
Liver [6] = assay: Detoxification activity against lead-induced toxicity in mouse assessed as reduction lead level in liver per gram of organ at 0.4 mmol/kg, ip qd for 5 days measured 24 hrs last post dose by synchrotron X-ray fluorescence analysis; type: functional; method in brief: as §1
Kidney [7] = assay: Detoxification activity against lead-induced toxicity in mouse assessed as reduction lead level in kidney per gram of organ at 0.6 mmol/kg, ip qd for 5 days measured 24 hrs last post dose by synchrotron X-ray fluorescence analysis; type: functional; method in brief: as §1
Kidney [8] = assay: Toxicity in mouse assessed as effect on zinc level in kidney per gram of organ at 0.4 mmol/kg, ip qd for 5 days; type: organism-based; settings: in vivo, 120 h
Brain [9] = assay: Detoxification activity against lead-induced toxicity in mouse assessed as reduction lead level in brain per gram of organ at 0.4 mmol/kg, ip qd for 5 days measured 24 hrs last post dose by synchrotron X-ray fluorescence analysis; type: functional; method in brief: as §1
Liver [10] = assay: Toxicity in mouse assessed as effect on iron level in liver per gram of organ at 0.4 mmol/kg, ip qd for 5 days; type: organism-based; settings: in vivo, 120 h
Brain [11] = assay: Detoxification activity against lead-induced toxicity in mouse assessed as reduction lead level in brain per gram of organ at 0.2 mmol/kg, ip qd for 5 days measured 24 hrs last post dose by synchrotron X-ray fluorescence analysis; type: functional; method in brief: as §1
Kidney [12] = assay: Toxicity in mouse assessed as effect on manganese level in kidney per gram of organ at 0.4 mmol/kg, ip qd for 5 days; type: organism-based; settings: in vivo, 120 h
Kidney [13] = assay: Toxicity in mouse assessed as effect on calcium level in kidney per gram of organ at 0.4 mmol/kg, ip qd for 5 days; type: organism-based; settings: in vivo, 120 h
Brain [14] = assay: Toxicity in mouse assessed as effect on calcium level in brain per gram of organ at 0.4 mmol/kg, ip qd for 5 days; type: organism-based; settings: in vivo, 120 h
Liver [15] = assay: Toxicity in mouse assessed as effect on zinc level in liver per gram of organ at 0.4 mmol/kg, ip qd for 5 days; type: organism-based; settings: in vivo, 120 h
Mus musculus = assay: Toxicity in mouse assessed as change in bodyweight at 0.4 mmol/kg, ip qd for 5 days; type: organism-based; settings: in vivo, 120 h
Method in brief: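 Lead-loaded mice were given normal saline vehicle or test agent at 0.4 mmol/kg. Body weights were recorded and compared with the NS group to assess growth.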

Femur [16] = assay: Detoxification activity against lead-induced toxicity in mouse assessed as reduction lead level in femurs per gram of organ at 0.2 mmol/kg, ip qd for 5 days measured 24 hrs last post dose by synchrotron X-ray fluorescence analysis; type: functional; method in brief: as §1
Liver [17] = assay: Toxicity in mouse assessed as effect on manganese level in liver per gram of organ at 0.4 mmol/kg, ip qd for 5 days; type: organism-based; settings: in vivo, 120 h
Brain [18] = assay: Toxicity in mouse assessed as effect on iron level in brain per gram of organ at 0.4 mmol/kg, ip qd for 5 days; type: organism-based; settings: in vivo, 120 h
Brain [19] = assay: Toxicity in mouse assessed as effect on zinc level in brain per gram of organ at 0.4 mmol/kg, ip qd for 5 days; type: organism-based; settings: in vivo, 120 h
Kidney [20] = assay: Detoxification activity against lead-induced toxicity in mouse assessed as reduction lead level in kidney per gram of organ at 0.4 mmol/kg, ip qd for 5 days measured 24 hrs last post dose by synchrotron X-ray fluorescence analysis; type: functional; method in brief: as §1
Femur [21] = assay: Detoxification activity against lead-induced toxicity in mouse assessed as reduction lead level in femurs per gram of organ at 0.6 mmol/kg, ip qd for 5 days measured 24 hrs last post dose by synchrotron X-ray fluorescence analysis; type: functional; method in brief: as §1
Liver [22] = assay: Toxicity in mouse assessed as effect on copper level in liver per gram of organ at 0.4 mmol/kg, ip qd for 5 days; type: organism-based; settings: in vivo, 120 h
Liver [23] = assay: Toxicity in mouse assessed as effect on calcium level in liver per gram of organ at 0.4 mmol/kg, ip qd for 5 days; type: organism-based; settings: in vivo, 120 h
[24] = Detoxification activity against lead-induced toxicity in mouse assessed as reduction lead level in urine at 0.4 mmol/kg, ip qd for 5 days measured 24 hrs last post dose by synchrotron X-ray fluorescence analysis; type: functional
Method in brief: (§2)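 Lead-loaded mice were given normal saline vehicle, DL-penicillamine or NaDMS (positive controls), or test agent, each at 0.4 mmol/kg; n = 12 per group. Lead was measured in feces and urine and reported as mean ± SD µg Pb/g excrement against the NS group.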

Brain [25] = assay: Detoxification activity against lead-induced toxicity in mouse assessed as reduction lead level in brain per gram of organ at 0.6 mmol/kg, ip qd for 5 days measured 24 hrs last post dose by synchrotron X-ray fluorescence analysis; type: functional; method in brief: as §1
Kidney [26] = assay: Detoxification activity against lead-induced toxicity in mouse assessed as reduction lead level in kidney per gram of organ at 0.2 mmol/kg, ip qd for 5 days measured 24 hrs last post dose by synchrotron X-ray fluorescence analysis; type: functional; method in brief: as §1
[27] = Detoxification activity against lead-induced toxicity in mouse assessed as reduction lead level in feces at 0.4 mmol/kg, ip qd for 5 days measured 24 hrs last post dose by synchrotron X-ray fluorescence analysis; type: functional; method in brief: as §2
Liver [28] = assay: Detoxification activity against lead-induced toxicity in mouse assessed as reduction lead level in liver per gram of organ at 0.6 mmol/kg, ip qd for 5 days measured 24 hrs last post dose by synchrotron X-ray fluorescence analysis; type: functional; method in brief: as §1
Kidney [29] = assay: Toxicity in mouse assessed as effect on iron level in kidney per gram of organ at 0.4 mmol/kg, ip qd for 5 days; type: organism-based; settings: in vivo, 120 h

CC1(C)SC(C(=O)O)C(C(=O)N[C@@H](CC(=O)O)C(=O)O)S1 (stereo not given in full)
Activity (Femur [1]): 11.1 µg/g | Activity (Brain [2]): 2.4 µg/g | Activity (Liver [3]): 5.81 µg/g | Activity (Brain [4]): 0.78 µg/g | Activity (Kidney [5]): 3.53 µg/g | Activity (Liver [6]): 3.82 µg/g | Activity (Kidney [7]): 5.9 µg/g | Activity (Kidney [8]): 27.89 µg/g | Activity (Brain [9]): 1.22 µg/g | Activity (Liver [10]): 154.86 µg/g | Activity (Brain [11]): 1.69 µg/g | Activity (Kidney [12]): 1.32 µg/g | Activity (Kidney [13]): 76.47 µg/g | Activity (Brain [14]): 68.28 µg/g | Activity (Liver [15]): 37.69 µg/g | Activity (Mus musculus): 31.1 g | Activity (Femur [16]): 17.21 µg/g | Activity (Liver [17]): 1.35 µg/g | Activity (Brain [18]): 56.37 µg/g | Activity (Brain [19]): 34.8 µg/g | Activity (Kidney [20]): 7.09 µg/g | Activity (Femur [21]): 9.64 µg/g | Activity (Liver [22]): 3.61 µg/g | Activity (Liver [23]): 59.89 µg/g | Activity [24]: 2.83 µg/g | Activity (Brain [25]): 0.84 µg/g | Activity (Kidney [26]): 7.68 µg/g | Activity [27]: 4.8 µg/g | Activity (Liver [28]): 2.77 µg/g | Activity (Kidney [29]): 93.98 µg/g
